Measurements reported in PMC3668520 (FEBS Open Bio, 2013).

Legend:
[1] = system: FLAG-tagged human EBI2 (p38 phosphorylation); assay: p38 phosphorylation in CHO cells stably expressing EBI2; assay type: cell-based; conditions: serum-starved CHO EBI2 cells; ptx-sensitive
[2] = system: FLAG-tagged human EBI2 (ERK1/2 phosphorylation); assay: ERK1/2 phosphorylation in CHO cells stably expressing EBI2; assay type: cell-based; conditions: 10 min, read-out: EC50, ERK1/2 activation
[3] = system: B cells isolated from wt and EBI2-overexpressing C57BL/6 mice; assay: Ex vivo B cell chemotaxis; assay type: cell-based, mouse
Procedure, shortened: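 B cells came from wt and EBI2-overexpressing C57BL/6 mice. 7α,25-OHC and/or test compound was placed in the lower chamber, and 200,000 cells went onto 5 μm-pore filters. After 5 h at 37 °C, migrated cells were quantified by CellTiterGlo luminescence. Agonist response is expressed as chemotactic index (four experiments). Inhibition was tested on EBI2-overexpressing cells with 0.1 nM 7α,25-OHC, relative to agonist alone (three experiments).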

FLAG-tagged human EBI2 = FLAG-tagged human EBI2 (Homo sapiens, UniProt P32249); assay: [35S]GTPγS binding to membranes from CHO cells stably expressing EBI2; assay type: biochemical
Chain of FLAG-tagged human EBI2 (P32249 whole entry): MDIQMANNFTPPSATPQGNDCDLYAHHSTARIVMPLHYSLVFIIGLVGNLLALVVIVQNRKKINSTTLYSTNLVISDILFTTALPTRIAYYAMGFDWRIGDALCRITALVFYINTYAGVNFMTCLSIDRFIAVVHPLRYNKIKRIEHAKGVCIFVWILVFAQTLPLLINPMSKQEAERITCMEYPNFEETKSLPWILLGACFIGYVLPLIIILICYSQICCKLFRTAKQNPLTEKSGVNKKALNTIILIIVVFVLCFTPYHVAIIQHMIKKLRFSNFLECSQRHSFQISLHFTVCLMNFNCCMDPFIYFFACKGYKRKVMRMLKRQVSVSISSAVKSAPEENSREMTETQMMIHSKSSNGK
Procedure, shortened: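 Membranes from CHO Flp-In cells stably expressing M1-FLAG-EBI2 or pcDNA5 (10 μg) were incubated 30 min with ligands and 1 nM [35S]GTPγS. WGA SPA beads (2.8 mg/mL) were then added for 30 min, followed by centrifugation and scintillation counting. Nonspecific binding was defined with 40 μM unlabelled GTPγS. Inhibition was run at 1 nM 7α,25-OHC. Agonist curves were run at 0, 100 nM, 1 μM and 10 μM antagonist. Kd and slope come from Schild regression (x-intercept). Three independent experiments.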

EBI2 = conditions: at 5 μM; ref PubChem BioAssay ID: 651636; cited from earlier work

EC50 [2]	EC50 ([3]; Mus musculus, B-cell, read-out: EC50, chemotaxis)	EC50 (FLAG-tagged human EBI2)	Compound	p38 activation [1]	Concentration at which chemotaxis peaked ([3]; both wt and EBI2-OE B cells)	Suppression of 7α,25-OHC-induced β-arrestin recruitment (EBI2)
3 nM	0.1 nM	1 nM	C[C@H](CCCC(C)(C)O)[C@H]1CC[C@H]2[C@@H]3[C@H](O)C=C4C[C@@H](O)CC[C@]4(C)[C@H]3CC[C@]12C [7α,25-OHC, 7α,25-dihydroxycholesterol]	dose-dependently activated	1 nM	–
–	–	–	O=C(/C=C/c1ccc(Cl)cc1)N1CCN(c2c(Cl)cccc2[N+](=O)[O-])CC1 [CID: 5804570]	–	–	best compound
